Screens: PubChem, The Scripps Research Institute Molecular Screening Center
Fh CTSL1 inh = counter-screen for PFM18AAP inhibitors: inhibitors of F. hepatica cathepsin L1. inhibition, % at 5.96 µM. recombinant F. hepatica cathepsin L1, Z-Leu-Arg-MCA fluorescence. hit rate 0.49% among 300,000;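 active = inhibition above the mean of all tested compounds plus 3 SD, set per screening campaign, cut at about 17% in these data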;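 note: 0% = plate median of test compound wells and 100% = 1 µM Z-Phe-Ala-diazomethylketone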
GSTO1 counter = GSTO1 inhibition, counter-screen for RBBP9 inhibitors. P78417. recombinant GSTO1, activity-based probe fluorescence polarization. inhibition, % at 5.96 µM. hit rate 1.1% among 300,000. AID 1974;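 active = inhibition above the campaign mean inhibition plus 3 SD, cut at about 35% in these data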;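 note: 0% = GSTO1-1 with DMSO and 100% = wells lacking GSTO1-1 enzyme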
Target sequence (P78417 whole entry, looked up): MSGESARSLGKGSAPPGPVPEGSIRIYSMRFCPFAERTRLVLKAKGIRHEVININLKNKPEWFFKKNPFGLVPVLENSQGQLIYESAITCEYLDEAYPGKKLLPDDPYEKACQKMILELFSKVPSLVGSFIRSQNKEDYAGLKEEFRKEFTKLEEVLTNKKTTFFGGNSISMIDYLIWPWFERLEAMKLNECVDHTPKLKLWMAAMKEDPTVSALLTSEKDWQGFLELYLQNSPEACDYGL
TDP2 inh = TDP2 (human) inhibition, absorbance primary screen; recombinant TDP2, T5PNP hydrolysis, p-nitrophenol absorbance 415 nm; inhibition, % at 12.8 µM; AID 720702; hit rate 0.34% among 370,000; O95551;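 active = inhibition above the mean of all tested compounds plus 3 SD, set per campaign, cut at about 25% in these data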;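 note: 0% = DMSO with enzyme and 100% = buffer with substrate but no TDP2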
Target sequence (O95551 whole entry, looked up): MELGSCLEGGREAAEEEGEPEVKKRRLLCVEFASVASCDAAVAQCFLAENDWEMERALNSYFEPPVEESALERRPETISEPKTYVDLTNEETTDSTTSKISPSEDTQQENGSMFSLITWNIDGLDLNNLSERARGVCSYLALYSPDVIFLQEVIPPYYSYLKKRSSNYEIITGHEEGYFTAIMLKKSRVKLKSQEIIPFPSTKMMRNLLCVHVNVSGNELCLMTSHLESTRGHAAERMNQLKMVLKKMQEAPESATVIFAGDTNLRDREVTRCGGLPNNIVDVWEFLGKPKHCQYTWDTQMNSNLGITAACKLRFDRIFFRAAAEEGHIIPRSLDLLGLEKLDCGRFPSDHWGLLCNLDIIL
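Test system: Human TDP2 enzyme | Reagent: 5 mM T5PNP | Compound dosing: 12.8 µM single point, 1% DMSO | Incubation: Enzyme reaction with compound for 2 h at 37 °C | Technique: p-Nitrophenol epi absorbance | Read-out: % inhibition relative to enzyme-containing and enzyme-free wells | Benchmarks: High control without enzyme, low control DMSO plus TDP2 | Replicates: Singlicate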
PAD4 inh = blocks human protein arginine deiminase 4. recombinant PAD4, RCA probe fluorescence polarization. AID 485272. inhibition, % at 6.36 µM. hit rate 0.41% among 330,000;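 active = percent inhibition above a cutoff equal to the mean of all tested compounds plus 3 SD, cut at about 15% in these data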;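 note: 0% = PAD4 with RCA probe and DMSO and 100% = probe without PAD4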
PRMT1 FP inh = blocks human protein arginine methyltransferase 1. Q99873. recombinant PRMT1, activity-based probe fluorescence polarization. inhibition, % at 2.79 µM. hit rate 1.3% among 370,000. AID 652257;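 active = inhibition above about 21% made by adding two undisclosed values, limit read from the data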
* = called active by the depositor; . = not tested or not shown; ! = repeats disagree. Shown are actives, neighbours in structure and some others; about 2.5% of the full set was active somewhere.

SMILES	Fh CTSL1 inh	GSTO1 counter	TDP2 inh	PAD4 inh	PRMT1 FP inh
O=C(CCCCCN1C(=O)C2C3C=CC(C3)C2C1=O)Nc1ccc2ncccc2c1 (stereo unspecified)	.	.	4	.	-1
CC(C)(C)CCN1CCC[C@H](NC(=O)COc2ccc(F)c(Cl)c2)C1	.	.	7	.	3
COc1ccccc1/C=C\C=N\n1c(-c2ccc(Cl)cc2Cl)n[nH]c1=S	1	-1	-2	1	22*
CC(C)C[C@H](NC(=O)OC(C)(C)C)c1nnc(SCC(=O)Nc2ccc(Br)cc2)o1	99*	-4	-10	0	0
O=C1C(C2=NC(C(=O)O)C3C(=O)N(c4ccccc4)C(=O)C23)=C(O)c2ccccc21 (stereo unspecified)	0	-6	-10	-4	2
O=C(COC(=O)c1ccc([N+](=O)[O-])cc1)Nc1ccccc1C(=O)NC1CC1	.	.	0	1	-1
CC1CC(C)CN(CCC(=O)Nc2ccc(Br)cc2)C1 (stereo unspecified)	18*	4	7	-2	-2
CCOC(=O)C(N)CSC1CC(=O)N(c2ccc(C(=O)OC)cc2)C1=O (stereo unspecified)	-3	1	-6	-3	21
CCn1c(NCc2ccccc2Cl)nc2ccccc21	-2	36*	-1	-4	2
COc1ccccc1-n1c(=O)[nH]c2c(C(N)=O)nc(CC(C)C)nc21	21*	6	-19	6	-3
O=C(CS(=O)(=O)c1ccccc1)c1ccc2c(c1)OCCO2	-1	-1	-2	-7	-1
O=C(OCC#CCSc1nnc(-c2ccncc2)o1)c1cccs1	-5	37*	10	-1	-3
CCOC(=O)c1cccc(NC(=O)CN(C)S(=O)(=O)c2cc(OC)ccc2OC)c1	.	.	-2	.	0
CC(=O)c1ccc(NC(=O)c2cccc(S(=O)(=O)N3CCN(C)CC3)c2)cc1	-1	-5	9	-1	-4
O=C1c2ccccc2C(=O)N1c1cccc(-c2csc(Nc3ccc4c(c3)OCO4)n2)c1	-1	62*	.	-1	.
O=C(CNC(=O)c1ccccc1)OCC(=O)N1c2ccccc2Sc2ccccc21	34*	1	5	2	6
COC(=O)[C@]12C[C@H](CC(=O)NCc3ccc(C)o3)C(=O)N(CCC3=CCCCC3)C1=C[C@H](C(C)C)O[C@@H]2C1CC1	.	.	-3	.	6
Cc1cc(C)nc(N2CCN(C(=O)CSc3nc4ccccc4nc3N3CC(C)OC(C)C3)CC2)n1 (stereo unspecified)	.	.	1	.	0
CCOc1ccc2nc(N/C(N)=N/C(=S)Nc3cccc(OC)c3)nc(C)c2c1	23*	-9	-8	-1	1
Cc1ccc(Nc2ccc(C(=O)O)cc2N)cc1	1	-2	-14	-3	24*
CC1CCCCC1N(C)C1CCN(C(=O)CNC(=O)/C=C/c2cccc(Cl)c2)CC1 (stereo unspecified)	0	-120	4	1	22*
Cc1ccc(OC(=O)COc2ccccc2)c(-n2nc3ccccc3n2)c1	-18	-3	0	4	10
C#CC(=O)N(c1ccc(OC)cc1OC)C(C(=O)NC1CCCC1)c1cccs1 (stereo unspecified)	30*	15	6	-1	0
Cc1ccc(S(=O)(=O)Oc2ccc(C3C4=C(CCCC4=O)OC4=C3C(=O)CCC4)cc2)cc1	15	7	-6	5	0
Cc1cccc(Nc2nnc(SCC(=O)Nc3cccnc3Cl)s2)c1	27*	-1	-11	-5	3
SMILES	Fh CTSL1 inh	GSTO1 counter	TDP2 inh	PAD4 inh	PRMT1 FP inh
CN(C1CCCC1)C1CCN(C(=O)CNC(=O)/C=C/c2ccccc2)CC1	-2	0	12	1	-4
CCOC(=O)[C@]12CCCCC/C=C\1N(Cc1ccc(OC)cc1)C(=O)[C@H]2CC(=O)N1CCCC1	.	.	-4	.	1
CCOC(=O)/C=C/C(=O)Nc1ccc(S(=O)(=O)N2CCCCCC2)cc1	31*	-9	2	3	2
O=C1NC(=S)SC1=C1CCCC1	4	23	2	1	24*
Cc1ccc(NC(=O)C2CC3CCC2C3)cc1 (stereo unspecified)	.	.	-5	.	0
CCN(CCCNc1cc2c(c(N)c1S(=O)(=O)O)C(=O)c1ccccc1C2=O)c1ccccc1	.	.	-8	.	23*
O=C(O)c1ccc(Cl)c(NC(=S)NC(=O)c2ccccc2[N+](=O)[O-])c1	-1	-6	-16	1	23*
C=CC[C@H]1c2ccccc2[C@H]2N3N=Cc4ccccc4[C@H]3[C@H](CCCC)C(=O)N2N1C(=O)NCc1ccccc1	.	.	5	.	-1
CCN=C1S/C(=C/c2ccc(-c3ccc(F)cc3)o2)C(=O)N1CC	18*	5	7	2	1
CCn1c(Cc2cccs2)nnc1SCC(=O)Nc1cccc2ccccc12	.	.	2	.	1
Cc1ccc(NC(=O)CSc2nc3ncc(Br)cc3[nH]2)cc1C	4	36*	17	0	-5
Cc1ccc2c(c1)N(CC(=O)N1CCCCC1c1cccnc1)C(=O)CO2 (stereo unspecified)	18*	6	-4	-7	3
CC(C)(C)c1cc[n+](/C(C(=S)Nc2ccccc2F)=C(/[O-])c2ccc3c(c2)OCCO3)cc1	0	-2	8	-2	24*
Fc1cccc(C[n+]2csc3ccccc32)c1	-3	3	-3	12	75*
O=C(Nc1ccc(O)cc1)C1CC=CCC1 (stereo unspecified)	1	37*	-2	5	4
CC(C)(C)c1ccc(NC(=O)COC(=O)c2ccc([N+](=O)[O-])s2)cc1	13	40*	14	-14	1
CCOc1cc(C)c(S(=O)(=O)NC2CC(C)(C)NC(C)(C)C2)cc1C	2	37*	11	-3	0
O=C1C=CC2C3C(=O)N(c4ccccc4)C(=O)C3C1N2Cc1ccccc1 (stereo unspecified)	.	.	-5	.	24*
Cc1ccc(NCc2nnc(SCC(=O)c3ccccc3)n2Cc2ccco2)c(C)c1	2	-1	-12	-3	24*
CN(C)c1ccc(N2C(=O)CC(Nc3ccc(N4CCOCC4)cc3)C2=O)cc1 (stereo unspecified)	1	3	1	-5	6
Cc1ccccc1CN1C(=O)c2ccccc2C1c1nnnn1Cc1ccccc1 (stereo unspecified)	.	.	-6	.	-2
CS(=O)(=O)N1CCC(C(=O)NCC2COc3ccccc3O2)CC1 (stereo unspecified)	.	.	2	.	0
CC1=CC(=O)C(C(C)C)=C/C1=N/OS(=O)(=O)c1ccccc1	17*	7	-14	-3	16
O=C1COc2ccc(S(=O)(=O)Nc3cccc(Cl)c3)cc2N1	-2	23	4	-4	0
CC(C)(C)c1ccc2c(c1)OC(C(=O)N/N=C/c1ccc[nH]1)CO2 (stereo unspecified)	.	.	-1	.	2
COc1ccc(C2=NN(C(N)=S)C(c3ccco3)C2)cc1 (stereo unspecified)	62*	-2	4	-11	1
Cc1cccc(Cn2nnc3c2C(=O)c2ccccc2C3=O)c1	19*	24	-7	-5	0
